According to PubChem BioAssay:

Test: yeast TOR pathway reporter LAP4-GFP change – cell-based, cherry picks, flow cytometry, mother/daughter gates, confirmation (AID 2271);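 also: ratio of sample to DMSO plate mean so 100% equals DMSO level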
Conditions: S. cerevisiae LAP4-GFP strain, 3 h, measured here: daughter cell gate response, at 10 µM, stronger effect = higher value, 100 means same as DMSO control
How it was run: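 Material: Alexa 633-stained baker's yeast GFP-fusion strain; Compound dosing: single test-compound dose, 10 µM final; Incubation: 30 °C, 3 h compound incubation, rotating; Detection: HT flow cytometry, GFP fluorescence channel; Control set: positive rapamycin (400 ng/mL), negative DMSO.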

| SMILES | GFP response relative to DMSO [%] |
| --- | --- |
| CS(=O)(=O)N1CCc2cc(C(=O)Nc3ccc(COCC(F)(F)F)cc3)ccc21 | 97.2 |
| O=[N+]([O-])c1ccc(Sc2ccccc2Cl)nc1 | 93.6 |
| CC(=O)Oc1ccc(N2C(=O)C3C4C=CC(CO)(O4)C3C2=O)cc1 (stereo not drawn) | 120 |

Same assay, conditions: S. cerevisiae LAP4-GFP strain, 3 h, measured here: mother cell gate response, at 10 µM, stronger effect = higher value, 100 means same as DMSO control

| SMILES | GFP response relative to DMSO [%] |
| --- | --- |
| N=c1n(CCN2CCCCC2)c2ccccc2n1CC(=O)c1ccc(Cl)c(Cl)c1 | 102 |
| COc1cc(NC(=O)c2ccccc2F)ccc1NC(=O)c1cc2ccccc2o1 | 97.3 |
| CCCC(=O)Nc1ccc(NC(=O)c2cc3ccccc3o2)c(OC)c1 | 98.4 |
| Cc1ccc(NC(=O)CCCSc2nc3ccccc3[nH]2)cc1 | 98.2 |
| COc1ccc2c(c1)C=Cc1ccccc1O2 | 99.3 |
| Cc1ccc(-n2nc(C)c3c(C)c(CCC(=O)O)c(C)nc32)cc1 | 100 |
| Oc1ccc(/C=N/Nc2nc(-c3cccnc3)nc3ccccc23)c(O)c1 | 82.7 |
| CCCOc1ccc(N2C(=O)CC(SCCN)C2=O)cc1 (stereo not drawn) | 99.3 |
| CCN(CC)C(=O)c1ccc(-c2cccs2)s1 | 108 |
| O=C(COc1ccccc1[N+](=O)[O-])Nc1ccc(NC(=O)c2cc3ccccc3o2)cc1 | 88.9 |
| COCCNC(=O)c1ccccc1-c1nc(-c2ccccc2Cl)no1 | 99.3 |
| COc1ccc(N2C(=O)CC(Sc3ncn[nH]3)C2=O)c(OC)c1 (stereo not drawn) | 167 |
| COc1ccc(N=Nc2ccc(O)c3ncccc23)cc1 | 200 |
| COc1cc(NC(=O)c2ccccc2)ccc1NC(=O)c1cc2ccccc2o1 | 92.3 |
| CS(=O)(=O)N1N=C(c2ccco2)CC1c1ccc(Br)cc1 (stereo not drawn) | 103 |
| CCN(C(=O)c1ccccc1Cl)c1ccccc1 | 110 |
| Cc1ccc(NC(=S)N/N=C/c2c(C)[nH]c3ccccc23)cc1 | 104 |
| CCc1nnc(NC(=O)c2nc(S(=O)(=O)Cc3cccc(C)c3)ncc2Cl)s1 | 102 |
| O=C(NCc1ccc2c(c1)OCO2)c1nc(S(=O)(=O)Cc2ccccc2)ncc1Cl | 109 |
| COc1ccccc1-c1noc(-c2cc(OC)c(OC)c(OC)c2)n1 | 105 |

| SMILES | GFP response relative to DMSO [%] |
| --- | --- |
| N#C/C(=C\c1c(N2CCCCC2)nc2ccccn2c1=O)C(=O)NCc1ccco1 | 96.5 |
| COc1cc(NC(=O)c2ccc(Br)cc2)ccc1NC(=O)c1cc2ccccc2o1 | 98.3 |
| CCOC(=O)CS(=O)(=O)c1nc(-c2ccc(F)cc2)cc(C(F)(F)F)n1 | 165 |
| CC[n+]1c(/C=C/c2ccc(N(C)C)cc2)ccc2ccccc21 | 106 |
| CCOc1cc(/C=N/Nc2nc(C)cc(=O)[nH]2)ccc1O | 90.1 |
| Cc1ccc(/C=C/C(=O)c2ccccc(=O)c2O)c(C)c1 | 158 |
| COc1ccc(-c2ccc(S(=O)(=O)N3CCOCC3)cc2)cc1 | 107 |
| CCNC(=O)c1ccccc1-c1nc(-c2ccccc2Cl)no1 | 104 |
| O=C(OCC(=O)N1CCN(C(=O)c2ccco2)CC1)c1cc(-c2ccccc2)nc2ccccc12 | 153 |
| Cc1nnc(NC(=O)c2ccc(S(=O)(=O)N3CCCCCC3)cc2)o1 | 97.3 |
| NC(N)=N/N=C/c1ccc(OCc2ccc(Cl)cc2Cl)cc1 | 121 |
| Cc1noc(/C=C/c2cccnc2)c1[N+](=O)[O-] | 124 |
| NC(=O)c1ccccc1OCC(=O)c1ccc(Cl)cc1 | 97.4 |
| CCc1nnc(NC(=O)c2nc(S(=O)(=O)Cc3ccc(C)cc3)ncc2Cl)s1 | 102 |
| CN1/C(=C\C(=O)c2cccc(S(=O)(=O)N3CCCCC3)c2)C(C)(C)c2ccccc21 | 94 |
| Cc1n[nH]c(C)c1N1C(=O)c2cccc3c(Br)ccc(c23)C1=O | 98.5 |
| Cc1nnc(N2C(=O)c3cccc4cccc(c34)C2=O)s1 | 96.4 |
| CS(=O)(=O)N1CCc2cc(C(=O)Nc3ccc(COCC(F)(F)F)cc3)ccc21 | 93.1 |
| O=[N+]([O-])c1ccc(Sc2ccccc2Cl)nc1 | 89.7 |
| CC(=O)Oc1ccc(N2C(=O)C3C4C=CC(CO)(O4)C3C2=O)cc1 (stereo not drawn) | 120 |
